According to ChEMBL document CHEMBL1177718, “Phosphoramidate ProTides of 2'-C-methylguanosine as highly potent inhibitors of hepatitis C virus. Study of their in vitro and in vivo properties” (J Med Chem, 2010):

Experiments:
[1] = Metabolic stability in mouse plasma assessed as compound remaining at 1 ug/ml after 4 hrs; type: ADME, cell-free; conditions: read-out: Stability
[2] = Metabolic stability in cynomolgus monkey plasma assessed as compound remaining at 1 ug/ml after 4 hrs; type: ADME, cell-free, Macaca fascicularis; conditions: read-out: Stability
Summary of the method: (§1)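 Duplicate incubations; compound at final 1 μg/mL in plasma preincubated and kept at […]; samples taken at 30 or 240 min, quenched with ice-cold acetonitrile, centrifuged, supernatant diluted with water; parent quantified by LC-MS/MS (Polar-RP column, formic acid water/acetonitrile gradient, positive ion mode); % remaining reported.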

[3] = Metabolic stability in dog plasma assessed as compound remaining at 1 ug/ml after 30 mins; type: ADME, cell-free, Canis lupus familiaris; conditions: read-out: Stability; summary of the method: as §1
[4] = Metabolic stability in rat plasma assessed as compound remaining at 1 ug/ml after 30 mins; type: ADME, cell-free; conditions: read-out: Stability; summary of the method: as §1
[5] = organism: Homo sapiens; test: Metabolic stability in human plasma assessed as compound remaining at 1 ug/ml after 30 mins
[6] = Cytotoxicity against human HuH7 cells after 72 hrs by celltiter-glo assay; type: cell-based, Huh-7
Summary of the method: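 Replicon 1b Huh7 cells seeded 2 × 10⁴/well; after 24 h, 11 serial 2× dilutions from 100 μM (three repeats each) with no-compound control; 72 h at 37 °C, CO₂, log-phase growth; viability by CellTiter-Glo luminescence; CC₅₀ = concentration giving 50% signal.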

[7] = Metabolic stability in cynomolgus monkey plasma assessed as compound remaining at 1 ug/ml after 30 mins; type: ADME, cell-free, Macaca fascicularis; conditions: read-out: Stability; summary of the method: as §1
[8] = Metabolic stability in rat plasma assessed as compound remaining at 1 ug/ml after 4 hrs; type: ADME, cell-free; conditions: read-out: Stability; summary of the method: as §1
[9] = tested on: Hepatitis C virus; test: Antiviral activity against HCV1b infected in human HuH7 cells assessed as inhibition of viral replication after 48 hrs by luciferase reporter gene assay; type: functional, organism-based, Hepacivirus hominis; conditions: genotype 1b, Huh-7, 48 h
Summary of the method: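 Huh7 cells carrying genotype 1b bicistronic subgenomic replicon, seeded 2 × 10⁴/well without G-418; compounds added 18-24 h later, 48 h exposure; 3× or 4× serial dilutions over 0.0001-10 μM in triplicate/quadruplicate; Renilla luciferase read-out versus untreated cells; EC₅₀ by four-parameter sigmoidal nonlinear regression; at least three independent assays.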

[10] = organism: Homo sapiens; test: Metabolic stability in human plasma assessed as compound remaining at 1 ug/ml after 4 hrs
[11] = Metabolic stability in dog plasma assessed as compound remaining at 1 ug/ml after 4 hrs; type: ADME, cell-free, Canis lupus familiaris; conditions: read-out: Stability; summary of the method: as §1
[12] = Metabolic stability in mouse plasma assessed as compound remaining at 1 ug/ml after 30 mins; type: ADME, cell-free; conditions: read-out: Stability
[13] = Cmax in ICR mouse plasma at 50 mg/kg, po by LC-MS/MS analysis; type: ADME, organism-based; parameters: dose 50 mg/kg, route oral
[14] = tested on: Plasma; test: Dose normalized AUC in ICR mouse plasma at 50 mg/kg, po by LC-MS/MS analysis; type: ADME, organism-based; parameters: dose 50 mg/kg, route oral; conditions: in vivo
[15] = Metabolic stability in dog intestine S9 fraction assessed as compound remaining at 10 uM after 60 mins by HPLC analysis in presence of NADP; type: ADME, tissue-based, Canis lupus familiaris; conditions: read-out: Stability
Summary of the method: (§2)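 Liver or intestinal S9 at final 1 mg/mL in 50 mM potassium phosphate, with or without NADPH-regenerating system (1.3 mM NADP, 3.3 mM glucose-6-phosphate, 0.4 U/mL G6PDH, 3.3 mM MgCl₂); 10 min preincubation at 37 °C; compound at final 10 μM; samples at start and 60 min quenched in cold acetonitrile, centrifuged, HPLC; % parent remaining.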

[16] = Metabolic stability in dog liver S9 fraction assessed as compound remaining at 10 uM after 60 mins by HPLC analysis in presence of NADP; type: ADME, subcellular, Canis lupus familiaris; conditions: read-out: Stability; summary of the method: as §2
[17] = Metabolic stability in dog liver S9 fraction assessed as compound remaining at 10 uM after 60 mins by HPLC analysis in absence of NADP; type: ADME, subcellular, Canis lupus familiaris; conditions: read-out: Stability; summary of the method: as §2
[18] = Metabolic stability in dog intestine S9 fraction assessed as compound remaining at 10 uM after 60 mins by HPLC analysis in absence of NADP; type: ADME, tissue-based, Canis lupus familiaris; conditions: read-out: Stability; summary of the method: as §2
[19] = Metabolic stability in human intestine S9 fraction assessed as compound remaining at 10 uM after 60 mins by HPLC analysis in absence of NADP; type: ADME, tissue-based; conditions: read-out: Stability; summary of the method: as §2
[20] = Metabolic stability in human liver S9 fraction assessed as compound remaining at 10 uM after 60 mins by HPLC analysis in absence of NADP; type: ADME, subcellular; conditions: read-out: Stability; summary of the method: as §2
[21] = Metabolic stability in human intestine S9 fraction assessed as compound remaining at 10 uM after 60 mins by HPLC analysis in presence of NADP; type: ADME, tissue-based; conditions: read-out: Stability; summary of the method: as §2
[22] = Metabolic stability in human liver S9 fraction assessed as compound remaining at 10 uM after 60 mins by HPLC analysis in presence of NADP; type: ADME, subcellular; conditions: read-out: Stability; summary of the method: as §2

Row | remaining at 0.5 h, 1 ug/ml [3] | remaining at 0.5 h, 1 ug/ml [5] | EC50 [9] | Cmax [13] | AUC [14] | Structure (SMILES) | remaining at 4 h, 1 ug/ml [1] | remaining at 4 h, 1 ug/ml [2] | remaining at 0.5 h, 1 ug/ml [4] | CC50 at 72 h [6] | remaining at 0.5 h, 1 ug/ml [7] | remaining at 4 h, 1 ug/ml [8] | remaining at 4 h, 1 ug/ml [10] | remaining at 4 h, 1 ug/ml [11] | remaining at 0.5 h, 1 ug/ml [12] | also measured
1 | 95% | 93% | 1700 nM | – | – | CC(C)[C@H](NP(=O)(OC[C@H]1O[C@@H](n2cnc3c(=O)[nH]c(N)nc32)[C@](C)(O)[C@@H]1O)Oc1ccc2ccccc2c1)C(=O)OCc1ccccc1 (stereo partly drawn) | 76% | 95% | 49% | > 100000 nM | 100% | 22% | 100% | 99% | 99% | –
2 | 100% | 97% | > 3000 nM | – | – | CC(OC(=O)[C@@H](NP(=O)(OC[C@H]1O[C@@H](n2cnc3c(=O)[nH]c(N)nc32)[C@](C)(O)[C@@H]1O)Oc1cccc2ccccc12)C(C)C)c1ccccc1 (stereo partly drawn) | – | – | – | – | – | – | – | – | 100% | –
3 | – | – | 1700 nM | – | – | CC(C)[C@H](NP(=O)(OC[C@H]1O[C@@H](n2cnc3c(=O)[nH]c(N)nc32)[C@](C)(O)[C@@H]1O)Oc1cccc2ccccc12)C(=O)OCCc1ccccc1 (stereo partly drawn) | – | – | – | > 100000 nM | – | – | – | – | – | –
4 | 90% | 100% | 680 nM | 388 ng/mL | > 33 ng·h/mL | CC(C)[C@H](NP(=O)(OC[C@H]1O[C@@H](n2cnc3c(=O)[nH]c(N)nc32)[C@](C)(O)[C@@H]1O)Oc1cccc2ccccc12)C(=O)OCc1cccc(Cl)c1 (stereo partly drawn) | – | – | – | – | – | – | – | – | 79% | –
5 | 100% | 100% | 1000 nM | 668 ng/mL | 52 ng·h/mL | Cc1ccccc1COC(=O)[C@@H](NP(=O)(OC[C@H]1O[C@@H](n2cnc3c(=O)[nH]c(N)nc32)[C@](C)(O)[C@@H]1O)Oc1cccc2ccccc12)C(C)C (stereo partly drawn) | – | – | – | > 100000 nM | – | – | – | – | 67% | –

Row | Structure (SMILES) | remaining at 0.5 h, 1 ug/ml [3] | remaining at 0.5 h, 1 ug/ml [5] | EC50 [9] | Cmax [13] | AUC [14] | remaining at 4 h, 1 ug/ml [1] | remaining at 4 h, 1 ug/ml [2] | remaining at 0.5 h, 1 ug/ml [4] | CC50 at 72 h [6] | remaining at 0.5 h, 1 ug/ml [7] | remaining at 4 h, 1 ug/ml [8] | remaining at 4 h, 1 ug/ml [10] | remaining at 4 h, 1 ug/ml [11] | remaining at 0.5 h, 1 ug/ml [12] | also measured
6 | CC(C)[C@@H](NP(=O)(OC[C@H]1O[C@@H](n2cnc3c(=O)[nH]c(N)nc32)[C@](C)(O)[C@@H]1O)Oc1cccc2ccccc12)C(=O)OCc1ccccc1 (stereo partly drawn) | 69% | 70% | > 3000 nM | – | – | 8% | 80% | 82% | > 100000 nM | 68% | 56% | 82% | 61% | 51% | –
7 | CC(C)[C@H](NP(=O)(OC[C@H]1O[C@@H](n2cnc3c(=O)[nH]c(N)nc32)[C@](C)(O)[C@@H]1O)Oc1cccc2ccccc12)C(=O)OCC(C)(C)C (stereo partly drawn) | 79% | 91% | 1500 nM | 652 ng/mL | > 45 ng·h/mL | – | – | – | > 100000 nM | – | – | – | – | 77% | –
8 | COC(=O)[C@H](C)NP(=O)(OC[C@H]1O[C@@H](n2cnc3c(=O)[nH]c(N)nc32)[C@](C)(O)[C@@H]1O)Oc1cccc2ccccc12 (stereo partly drawn) | – | – | 210 nM | – | – | – | – | – | > 50000 nM | – | – | – | – | 1.7% | remaining at 1 h, 10 µM [15]: 50%; remaining at 1 h, 10 µM [16]: 67%; remaining at 1 h, 10 µM [17]: 85%; remaining at 1 h, 10 µM [18]: 54%; remaining at 1 h, 10 µM [19]: 63%; remaining at 1 h, 10 µM [20]: 40%; remaining at 1 h, 10 µM [21]: 60%; remaining at 1 h, 10 µM [22]: 20%
9 | CC(OC(=O)[C@H](C)NP(=O)(OC[C@H]1O[C@@H](n2cnc3c(=O)[nH]c(N)nc32)[C@](C)(O)[C@@H]1O)Oc1cccc2ccccc12)c1ccccc1 (mixture of isomers) | 97% | 86% | 95 nM | – | – | 0% | 88% | 0.7% | > 100000 nM | 100% | 0.3% | 86% | 93% | 2.2% | –
